The nature of experiment [1]: Inhibition of cGMP-PDE (unknown origin). Also noted: species or system Homo sapiens.
Experiment [2] is described as follows: Inhibition of cAMP-PDE (unknown origin). Also noted: species or system Homo sapiens.
The subject of the next experiment is SF-268. The experiment can be described thus: Cytotoxicity against human SF268 cells. It is filed as functional, cell-based. The gist of the method:
(§1)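 Panel of three human tumour lines: MCF-7 breast carcinoma, NCI-H460 large cell lung carcinoma and SF-268 astrocytoma. The cytotoxicity protocol follows the group's earlier reports.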

The target in experiment [3] is 3',5'-cyclic-AMP phosphodiesterase 4B (Homo sapiens, UniProt Q07343). The experiment can be described thus: Inhibition of human PDE4B2.
The subject of the next experiment is Candida albicans. Briefly: Antifungal activity against Candida albicans by agar plate diffusion assay. In kind it is functional, organism-based.
The test system of another experiment is MCF7. Briefly: Cytotoxicity against human MCF7 cells. It is filed as functional, cell-based. The gist of the method: as §1
The next experiment relates to Staphylococcus aureus. Briefly: Antibacterial activity against Staphylococcus aureus by agar plate diffusion assay. It is filed as functional.
The next experiment has as its system NCI-H460. The experiment can be described thus: Cytotoxicity against human H460 cells. It is filed as functional, cell-based. A digest of the protocol: as §1

Values after ≈ are worked out from the molar mass of the structure shown. Active and inactive are the calls of the source. The calls are words filed in the database; no cut-off is given here.

As usually defined, the IC50 is the midpoint of a concentration-inhibition curve. Usually MIC stands for the lowest concentration that inhibits growth of the organism. High values mean weaker potency, low ones greater potency.

Chain of 3',5'-cyclic-AMP phosphodiesterase 4B (Q07343 whole entry, the tested form may be a part): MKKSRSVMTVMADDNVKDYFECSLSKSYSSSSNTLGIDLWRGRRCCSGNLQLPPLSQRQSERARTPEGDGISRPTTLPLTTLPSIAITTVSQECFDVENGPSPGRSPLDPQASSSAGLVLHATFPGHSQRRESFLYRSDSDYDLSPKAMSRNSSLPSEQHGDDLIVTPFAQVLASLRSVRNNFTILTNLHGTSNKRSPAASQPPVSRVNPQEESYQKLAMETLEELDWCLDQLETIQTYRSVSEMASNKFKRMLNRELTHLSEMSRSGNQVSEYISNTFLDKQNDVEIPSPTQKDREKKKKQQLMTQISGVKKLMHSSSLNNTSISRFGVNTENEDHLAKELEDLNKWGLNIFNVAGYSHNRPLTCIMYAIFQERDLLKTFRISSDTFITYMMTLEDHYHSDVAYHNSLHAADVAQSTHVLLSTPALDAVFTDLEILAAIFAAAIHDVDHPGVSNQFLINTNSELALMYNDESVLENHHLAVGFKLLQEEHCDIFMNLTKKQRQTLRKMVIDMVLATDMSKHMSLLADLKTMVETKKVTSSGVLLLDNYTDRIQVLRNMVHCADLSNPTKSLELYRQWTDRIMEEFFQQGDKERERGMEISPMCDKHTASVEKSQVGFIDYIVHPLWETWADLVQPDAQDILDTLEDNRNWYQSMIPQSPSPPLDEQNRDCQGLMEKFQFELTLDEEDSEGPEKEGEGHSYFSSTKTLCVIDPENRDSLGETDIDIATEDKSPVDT

For `COc1cc(-c2ccccc2)c(O)c(O)c1-c1ccccc1` [TERFEROL], the IC50 stood at 960 nM in experiment [1] and 820 nM in experiment [2].

For `COc1c(O)c(-c2ccccc2)cc(O)c1-c1ccccc1`, the result in the experiment with SF-268, in the experiment on MCF7 and in the experiment on NCI-H460 was Active. For the same molecule, the 50% inhibitory concentration (IC50) in experiment [3] stood at 31 µM. Also, the result in the experiment on Candida albicans was inactive. Also, the MIC in the experiment on Staphylococcus aureus turned out to be 25 µg/mL (≈ 85.5 µM).

As for `COC1=C(c2ccccc2)C(=O)C=C(c2ccccc2)C1=O` [BETULINAN C], the outcome in the experiment with SF-268, in the experiment with MCF7 and in the experiment with NCI-H460 was Active. This molecule also displayed a half-inhibitory concentration (IC50) in experiment [3] of 17 µM. In the experiment on Candida albicans, the outcome was inactive. The molecule further displayed an MIC in the experiment with Staphylococcus aureus of 25 µg/mL (≈ 86.1 µM).

In the case of `COC1=C(c2ccccc2)C(=O)C(OC)=C(c2ccccc2)C1=O` [BETULINAN A], the outcome in the experiment with SF-268, with MCF7 and in the experiment on NCI-H460 was inactive. Moreover, the IC50 in experiment [3] was found to be 44 µM.

(Values after ChEMBL document CHEMBL2331090, “Benzoquinones and terphenyl compounds as phosphodiesterase-4B inhibitors from a fungus of the order Chaetothyriales (MSX 47445)” (J Nat Prod, 2013).)
